Bioassay records: PubChem, several laboratories
TRPML3 ag: activates the human TRPML3 channel | 220,000 tested, 0.29% active | activation, % at 3 µM | HEK293 TRPML3-YFP, Fluo-8 calcium fluorescence; 100% = the carbachol control signal;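 active = activation above its plate's cutoff, the mean activation of the plate's test wells plus 3 SD, cut at about 12% in these data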;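 also: 0% = DMSO only wells and 100% = carbachol wells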
Target sequence (Q8TDD5 whole entry, looked up): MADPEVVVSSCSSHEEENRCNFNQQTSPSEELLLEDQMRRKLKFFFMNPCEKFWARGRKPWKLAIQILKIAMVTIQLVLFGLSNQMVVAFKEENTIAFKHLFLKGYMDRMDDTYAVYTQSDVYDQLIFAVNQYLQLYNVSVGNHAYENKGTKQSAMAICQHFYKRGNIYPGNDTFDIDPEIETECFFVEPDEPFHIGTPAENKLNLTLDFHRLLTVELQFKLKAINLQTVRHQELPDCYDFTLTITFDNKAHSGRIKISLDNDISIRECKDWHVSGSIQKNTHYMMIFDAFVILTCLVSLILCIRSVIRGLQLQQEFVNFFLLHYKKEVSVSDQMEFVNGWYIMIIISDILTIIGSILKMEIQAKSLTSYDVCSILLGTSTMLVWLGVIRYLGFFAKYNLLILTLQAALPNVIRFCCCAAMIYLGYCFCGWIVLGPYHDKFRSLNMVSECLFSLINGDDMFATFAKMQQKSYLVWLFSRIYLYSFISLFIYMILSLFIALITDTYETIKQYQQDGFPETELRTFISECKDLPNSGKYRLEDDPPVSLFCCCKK
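Material: HEK293 cells stably carrying human TRPML3-YFP; compound dosing: single dose, 3 µM final nominal compound, 0.3% DMSO final; incubation: 1-h 37 °C dye load, 5-s basal, 120-s post-compound reads; technique: Fluo-8 intracellular calcium fluorescence, excitation 470-495 nm, emission 515-575 nm; read-out basis: percent activation from peak-to-basal fluorescence ratio, scaled between DMSO and carbachol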
CRFR2-BP ag: agonists of human CRF-binding protein/CRF-R2 receptor complex; HEK293 CRF-R2/CRF-BP, calcium dye fluorescence (FLIPR); percent of saturating CRF peptide response; activation, % at 13.2 µM; 350,000 tested, 0.46% active; AID 588473;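 active = activation of at least 50%, plus an integration ratio under a set limit after plate pattern correction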;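 also: plate controls were neutral control wells without compound for no effect and CRF at EC100 for full effect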
TRPN1 ag: agonists of zebrafish TRPN1 channel; HEK293 zebrafish TRPN1-YFP, Fluo-8 calcium fluorescence; 100% = response to 87 µM carbachol; activation, % at 3 µM; 220,000 tested, 0.18% active;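 active = activation above its plate's cutoff, the mean activation of test wells on that plate plus 3 SD, cut at about 19% in these data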;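 also: 0% = DMSO alone and 100% = 87 µM carbachol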
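System: zebrafish TRPN1-YFP in HEK293 cells / Dosing: 3 µM single point / Timing: dye loading 1 h at 37 °C, then 30 min room temperature / Signal: Fluo-8 calcium fluorescence, excitation 470-495 nm, emission 515-575 nm / Read-out basis: percent activation from peak over basal fluorescence ratio, control-normalized / Control set: high carbachol 87 µM, low DMSO alone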
CRFBP-R2 block: antagonists of CRF-binding protein/CRF-R2 receptor complex; HEK293 CRF-R2/CRF-BP, CRF-induced calcium fluorescence; inhibition, % at 11.8 µM; 350,000 tested, 0.59% active; AID 588475;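 active = inhibition of the ligand-induced calcium signal above about 50% at the single tested concentration, limit read from the data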
Active calls of the source: *; / = not tested or not shown; + = active, no number. Shown are actives, neighbours in structure and some others; about 1.2% of the full set was active somewhere.

SMILES | TRPML3 ag | CRFR2-BP ag | TRPN1 ag | CRFBP-R2 block
Fc1ccc(CSc2ccc3nnc(-c4cccs4)n3n2)cc1 | 1 | 2 | 0 | 2
COc1ccccc1NC(=O)c1nc(S(=O)(=O)Cc2ccccc2)ncc1Cl | / | 0 | / | 51*
Cc1cccc(C)c1OCC(=O)Nc1oc(-c2ccccc2)c(-c2ccccc2)c1C#N | 0 | 0 | 0 | 107*
N#C/C(=C/c1ccc(N2CCCCC2)o1)C(=O)Nc1ccc(Cl)cc1 | 39* | 155* | 28* | -117
Cc1ccc(-n2nc(C(=O)NN)c(C)c(C#N)c2=O)cc1Cl | / | 0 | / | 9
O=C1C(Cl)=C(Nc2ccccc2O)C(=O)N1c1ccccc1 | -1 | 3 | -1 | 7
Cc1cc(C)n(C(=O)CNC(=O)c2ccccc2Br)n1 | / | -1 | / | 97*
CCOC(=O)c1cn(Cc2ccccc2)c(C(=O)OC(C)(C)C)c1O | / | 62* | / | -1
CCOc1cc(Br)cc(/C=C2\SC(=Nc3ccccc3)NC2=O)c1O | / | 2 | / | -13
CN(Cc1cccs1)C(=O)CCCc1c[nH]c2ccccc12 | 32* | 39 | 32* | -56
O=C(NCC(c1ccco1)N1CCCC1)c1cc2cc(Cl)ccc2o1 (stereo not given) | / | 57* | / | -27
CCOC(=O)c1ccc(NCn2c(=O)oc3ccccc32)cc1 | 2 | 62* | 2 | -84
COc1ccc2c(C)cc(SCn3nnc4ccccc4c3=O)nc2c1 | 1 | 3 | -1 | 53*
COc1cc(OC)cc(C(=O)Nc2ccc(S(=O)(=O)Nc3cnc4ccccc4n3)cc2)c1 | / | 0 | / | 65*
CC(Oc1ccc(Cl)cc1Cl)C(=O)OCC(=O)c1c(N)n(C)c(=O)n(C)c1=O (stereo not given) | / | 1 | / | -5
Cc1cc(NC(=O)c2noc3c2CCc2ccccc2-3)no1 | / | 0 | / | -36
COC(CNC(=O)c1cccnc1)OC | 1 | 2 | 2 | 9
CC1(C)CC[C@]2(C(=O)O)CC[C@]3(C)C(=CC[C@@H]4[C@@]5(C)CC[C@H](O)C(C)(C)[C@@H]5CC[C@]43C)[C@@H]2C1 | / | 1 | / | -38
CCOC(=O)C1=C(COC(=O)c2ccc3ccccc3c2O)NC(=O)NC1C (stereo not given) | / | 53* | / | -27
Cc1ccccc1NS(=O)(=O)c1ccc(F)cc1 | 0 | 3 | -1 | 3
CCN(CC)c1ccc(/C=N/NC(=O)c2cc(C)nc3ccccc23)cc1 | 0 | 0 | -2 | 4
N#Cc1nc(Nc2cccc(Cl)c2)c2ncn(C3CCCC3)c2n1 | / | 3 | / | 97*
CCOC(=O)c1c(-c2ccc(C)cc2)csc1NC(=O)/C(C#N)=C/c1ccc(O)c(OC)c1 | 1 | 195* | 2 | -190
CCN1C(c2ccccc2)C(C)C(=O)C(C)C1c1ccccc1 (stereo not given) | 0 | 1 | -1 | 57*
CC(=O)Nc1ccc(S(=O)(=O)N2CCN(c3nnnn3-c3ccccc3)CC2)cc1 | 1 | 0 | 1 | 102*
SMILES | TRPML3 ag | CRFR2-BP ag | TRPN1 ag | CRFBP-R2 block
O=C(COC(=O)c1ccco1)NCc1ccco1 | 0 | 12 | 1 | -4
C/C(=N/N=C/c1ccc(N(C)C)cc1)c1ccccc1 | 0 | 2 | -1 | 19
COC1=C/C(=C/c2c(N)n3c(nc2=O)sc2cc(S(C)(=O)=O)ccc23)C=CC1=O | 3 | 96* | 6 | -87
O=C(Nc1ccc(Br)cc1Cl)c1ccc2c(=O)n3c(nc2c1)CCC3 | / | 101* | / | -3
CCNc1nc(NCC)n2c(SCC(=O)Nc3ccccc3)nnc2n1 | 1 | -1 | 2 | 2
CCN(CC)c1ccc2nc3c4ccccc4c(=O)cc-3oc2c1 | / | 23 | / | -44
CN(C)CCCNC(=O)C[C@H]1C[C@H](C(=O)N2CCCCC2)[C@@]2(C)c3[nH]c4ccc(Cl)cc4c3CCN2C1=O | / | -1 | / | -8
O=C(c1ccc(OC2CCN(Cc3cccc(F)c3)CC2)cc1)N1CCCCC1 | / | -1 | / | 6
CC(C)n1nc(C(=O)Oc2cccc(Cl)c2Cl)c2ccccc2c1=O | 1 | 1 | 2 | -33
CCOc1cc(N2CCOCC2)c(OCC)cc1NC(=O)[C@H](C)N1C(=O)C2CC=CCC2C1=O (stereo not given in full) | 0 | -2 | 0 | -1
O=C(CSc1nc(C2CC2)nc2ccccc12)Nc1ccccc1N1CCOCC1 | -1 | -1 | -1 | -2
COCCCNC(=S)N1CCC(NC(=O)Nc2ccc(C)cc2)CC1 | 0 | -1 | 0 | 4
CS(=O)(=O)c1ccc(C(=O)CN2C(=O)NC3(CCCc4ccccc43)C2=O)cc1 (stereo not given) | / | 0 | / | 53*
O=C(O)CCC(=O)Nc1ccc(Br)c(Cl)c1 | 0 | -3 | 0 | 67*
O=c1[nH]c2ccccc2nc1/C=C(\O)c1cccs1 | 5 | 224* | 11 | -195
COc1cc2c(cc1OC)C(C(=O)NCc1ccco1)C(c1cccs1)N(C)C2=O (stereo not given) | 0 | 1 | 0 | 0
O=C(NCC1CCCO1)c1onc(CSc2cccc3ccccc23)c1C(=O)O (stereo not given) | 0 | -5 | -1 | 50*
O=C(CN1CCCC1)Nc1ccccc1Sc1ccccc1 | 1 | 52* | -2 | -67
CN(C)c1ccc(/C(=N\O)c2ccccc2)cc1 | 0 | 0 | -1 | 61*
CCOc1ccccc1-c1c2cc(O)c(=O)cc-2oc2cc(O)c(O)cc12 | 8 | 260* | 4 | -219
CC(C)c1ccc(NC(=S)NN2CCOCC2)cc1 | 1 | 83* | 2 | 50*
CCOc1ccc2noc3c2c1C(=O)c1ccccc1-3 | 4 | 0 | 4 | 5
NC(=O)C1=C[C@H](c2ccc(Br)cc2)C[C@H](OCc2ccc(CO)cc2)O1 | 1 | -1 | 0 | 12
CCc1ccc(/C=C2\SC(=S)N(CCCC(=O)Nc3ccc(C(=O)O)cc3)C2=O)cc1 | / | -1 | / | 1
Cc1ccc(C(CC(=O)NCc2ccco2)c2ccc(OC(C)C)cc2)cc1 (stereo not given) | 0 | 3 | -1 | 51*
SMILES | TRPML3 ag | CRFR2-BP ag | TRPN1 ag | CRFBP-R2 block
CCOC(=O)Cn1nc(C)c([N+](=O)[O-])c1C | 1 | 1 | 1 | 6
CCOC(=O)CSc1nc(N2CCOCC2)c2c(c1C#N)CC(C)(C)N(C)C2 | 0 | 196* | 1 | -112
CC(=O)Oc1ccc2c(c1)Oc1cc(OC(C)=O)ccc1C21OC(=O)c2ccccc21 | 506* | 368* | + | -341
Cc1ccc(-c2nnc(SCC(=O)N3CCN(c4ccccc4)CC3)o2)cc1 | 0 | -1 | -1 | 88*
CCc1ccc(S(=O)(=O)/N=C2\C=C(Nc3ccc(O)cc3)C(=O)c3ccccc32)cc1 | / | -3 | / | 140*
COc1ccc(CN2CCN(Cc3ccc4ccccc4c3)CC2)cc1OC | / | -1 | / | -9
